Experimental data from publication PMC8602434 (Drugs in R&D, 2021).

Key:
[1] = Rat 28-day toxicology study with toxicokinetic analysis, sc; type: in vivo
Procedure, shortened: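 Male and female CD Sprague Dawley rats (233–264 g male, 172–201 g female). 28-day toxicology study (70 per sex) with daily sc dosing at 0, 1.0, 5.0 or 25.0 mg/kg/day. Blood drawn via sublingual vein, three animals per sex per dose at each time point. Noncompartmental analysis of mean concentration–time data gave AUClast, Cmax, tmax and t½.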

[2] = Healthy volunteers, single-dose arm, sc; type: in vivo; conditions: human; for half-life: t½
Procedure, shortened: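 Double-blind single abdominal sc injection at 0.1, 0.5, 1, 3 or 5 mg versus placebo. Cohorts of six or eight subjects; the 0.1 mg cohort had 4 active and 2 placebo. Serial blood sampling to 48 h post-dose. Plasma assayed by validated bioanalytical method. Noncompartmental analysis: Cmax, tmax, t½, AUC (linear trapezoidal to last quantifiable concentration), AUC∞, CL/F. AEs recorded.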

[3] = both, plasma, sc, 0.1 mg, single 0.1 mg sc, mean (SD), n=4
[4] = both, plasma, sc, 0.5 mg, single 0.5 mg sc, mean (SD), n=4
[5] = both, plasma, sc, 1 mg, single 1.0 mg sc, mean (SD), n=6
[6] = both, plasma, sc, 3 mg, single 3.0 mg sc, median, n=6
[7] = both, plasma, sc, 5 mg, single 5.0 mg sc, mean (SD), n=6
[8] = single 0.1 mg sc, geometric mean, n=4
[9] = single 0.1 mg sc, mean (SD), n=4
[10] = single 0.5 mg sc, geometric mean, n=2
[11] = single 0.5 mg sc, geometric mean, n=4

AUC(0-t) ([2]; both, plasma, sc, 0.1 mg): 2.7 ng·h/mL
tmax ([2]; both, plasma, sc, 0.1 mg): 36 min
AUC(0-inf) [2, 3]: 3.5 ng·h/mL
CL/F ([2]; both, plasma, sc, 0.1 mg, CL/F, single 0.1 mg sc, mean (SD), n=4): 497 mL/min
Cmax ([2]; both, plasma, sc, 0.1 mg, Cmax, single 0.1 mg sc, mean (SD), n=4): 2.3 ng/mL
Vd/F ([2]; both, plasma, sc, 0.1 mg, Vd/F, single 0.1 mg sc, mean (SD), n=4): 36.1 L
half-life [2, 3]: 54 min
AUC(0-t) ([2]; both, plasma, sc, 0.5 mg): 19.9 ng·h/mL
tmax ([2]; both, plasma, sc, 0.5 mg): 30 min
AUC(0-inf) [2, 4]: 22.4 ng·h/mL
CL/F ([2]; both, plasma, sc, 0.5 mg, CL/F, single 0.5 mg sc, mean (SD), n=4): 477 mL/min
Cmax ([2]; both, plasma, sc, 0.5 mg, Cmax, single 0.5 mg sc, mean (SD), n=4): 8.2 ng/mL
Vd/F ([2]; both, plasma, sc, 0.5 mg, Vd/F, single 0.5 mg sc, mean (SD), n=2): 74.4 L
half-life [2, 4]: 168 min
AUC(0-t) ([2]; both, plasma, sc, 1 mg): 40.3 ng·h/mL
tmax ([2]; both, plasma, sc, 1 mg): 36 min
AUC(0-inf) [2, 5]: 46.2 ng·h/mL
CL/F ([2]; both, plasma, sc, 1 mg, CL/F, single 1.0 mg sc, mean (SD), n=6): 382 mL/min
Cmax ([2]; both, plasma, sc, 1 mg, Cmax, single 1.0 mg sc, mean (SD), n=6): 17.4 ng/mL
Vd/F ([2]; both, plasma, sc, 1 mg, Vd/F, single 1.0 mg sc, mean (SD), n=3): 173 L
Vd/F ([2]; both, plasma, sc, 1 mg, Vd/F, single 1.0 mg sc, median, n=3): 186 L
half-life [2, 5]: 402 min
AUC(0-t) ([2]; both, plasma, sc, 3 mg): 137 ng·h/mL
AUC(0-inf) [2, 6]: 163 ng·h/mL
CL/F ([2]; both, plasma, sc, 3 mg, CL/F, single 3.0 mg sc, mean (SD), n=6): 322 mL/min
CL/F ([2]; both, plasma, sc, 3 mg, CL/F, single 3.0 mg sc, median, n=6): 307 mL/min
Cmax ([2]; both, plasma, sc, 3 mg, Cmax, single 3.0 mg sc, median, n=6): 49.1 ng/mL
Vd/F ([2]; both, plasma, sc, 3 mg, Vd/F, single 3.0 mg sc, mean (SD), n=4): 375 L
Vd/F ([2]; both, plasma, sc, 3 mg, Vd/F, single 3.0 mg sc, median, n=4): 394 L
half-life ([2]; both, plasma, sc, 3 mg, single 3.0 mg sc, geometric mean, n=6): 912 min
half-life ([2]; both, plasma, sc, 3 mg, single 3.0 mg sc, mean (SD), n=6): 1170 min
half-life [2, 6]: 738 min
AUC(0-t) ([2]; both, plasma, sc, 5 mg): 226 ng·h/mL
tmax ([2]; both, plasma, sc, 5 mg): 48 min
AUC(0-inf) [2, 7]: 240 ng·h/mL
CL/F ([2]; both, plasma, sc, 5 mg, CL/F, single 5.0 mg sc, mean (SD), n=6): 355 mL/min
Cmax ([2]; both, plasma, sc, 5 mg, Cmax, single 5.0 mg sc, mean (SD), n=6): 87.8 ng/mL
Vd/F ([2]; both, plasma, sc, 5 mg, Vd/F, single 5.0 mg sc, mean (SD), n=6): 502 L
half-life [2, 7]: 978 min
Median time for last measurable concentration ([2]; 0.1-mg dose): 2 h
Median time for last measurable concentration ([2]; 0.5-mg dose): 6 h
Median time for last measurable concentration ([2]; 1-mg dose): 16 h
Median time for last measurable concentration ([2]; 3-mg dose): 30 h
Median time for last measurable concentration ([2]; 5-mg dose): 48 h
AUC0–t [2, 8]: 2.6 ng·h/mL
AUC∞ [2, 8]: 3.4 ng·h/mL
AUC∞/dose [2, 8]: 34.2 ng·h/mL/mg
CL/F [2, 8]: 487 mL/min
Cmax [2, 8]: 2.2 ng/mL
Cmax/dose [2, 8]: 22.1 ng/mL/mg
t½ [2, 8]: 48 min
AUC∞/dose [2, 9]: 34.9 (7.82) ng·h/mL/mg
Cmax/dose [2, 9]: 23.4 (10.1) ng/mL/mg
AUC0–t ([2]; single 0.1 mg sc, median, n=4): 2.6 ng·h/mL
AUC∞ ([2]; single 0.1 mg sc, median, n=4): 3.5 ng·h/mL
AUC∞/dose ([2]; single 0.1 mg sc, median, n=4): 35.3 ng·h/mL/mg
CL/F ([2]; single 0.1 mg sc, median, n=4): 475 mL/min
Cmax ([2]; single 0.1 mg sc, median, n=4): 1.9 ng/mL
Cmax/dose ([2]; single 0.1 mg sc, median, n=4): 18.9 ng/mL/mg
Vd/F ([2]; single 0.1 mg sc, median, n=4): 36.6 L
t½ ([2]; single 0.1 mg sc, median, n=4): 48 min
AUC∞/dose [2, 10]: 50.4 ng·h/mL/mg
Vd/F [2, 10]: 74.1 L
AUC0–t [2, 11]: 16.8 ng·h/mL
AUC∞ [2, 11]: 19.4 ng·h/mL
CL/F [2, 11]: 430 mL/min
SMILES: CCCC[C@H](NC(C)=O)C(=O)N[C@H]1CCC(=O)NC[C@@H](C(=O)N[C@@H](Cc2c[nH]c3ccccc23)C(N)=O)NC(=O)[C@H](CCCNC(=N)N)NC(=O)[C@@H](Cc2ccccc2)NC(=O)[C@H](Cc2c[nH]cn2)NC1=O [PL8177]
tmax ([1]; rat F, 1.0 mg/kg sc daily, Day 14 (truncated curve, 3 data points)): 30 min
tmax ([1]; rat F, 1.0 mg/kg sc daily, Day 28): 30 min
tmax ([1]; rat F, 5.0 mg/kg sc daily, Day 14 (truncated curve, 3 data points)): 60 min
tmax ([1]; rat F, 25.0 mg/kg sc daily, Day 14 (truncated curve, 3 data points)): 30 min
tmax ([1]; rat F, 25.0 mg/kg sc daily, Day 28): 30 min
tmax ([1]; rat M, 1.0 mg/kg sc daily, Day 1): 30 min
tmax ([1]; rat M, 1.0 mg/kg sc daily, Day 14 (truncated curve, 3 data points)): 30 min
tmax ([1]; rat M, 1.0 mg/kg sc daily, Day 28): 30 min
tmax ([1]; rat M, 5.0 mg/kg sc daily, Day 14 (truncated curve, 3 data points)): 60 min
tmax ([1]; rat M, 5.0 mg/kg sc daily, Day 28): 30 min
tmax ([1]; rat M, 25.0 mg/kg sc daily, Day 28): 15 min
